Source: ChEMBL document CHEMBL2040734, “Benzothiazoles: search for anticancer agents” (2012)

Assays:
Type in all cases: functional
OVCAR-8 = test: Cytotoxicity against human OVCAR8 cells assessed as cell growth at 0.01 uM after 48 hrs by sulforhodamine B assay; conditions: OVCAR-8, 48 h, read-out: Activity
[1] = Cytotoxicity against human Hs 578T cells assessed as cell growth at 0.01 uM after 48 hrs by sulforhodamine B assay; conditions: read-out: Activity
How it was run: (§1)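 Five-dose NCI panel run at 0.01, 0.1, 1, 10 and 100 µM. Cells were in RPMI 1640 with 5% FBS and 2 mM L-glutamine, seeded at 5000–40,000 cells/well and pre-incubated 24 h. Drug was diluted from a DMSO stock into medium with 50 µg/ml gentamicin. Exposure was 48 h at 37 °C, 5% CO2. Cells were fixed with cold TCA and stained with 0.4% SRB, read at 515 nm. Percent growth came from time-zero, control and test absorbances.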

MDA-MB-468 [2] = test: Cytotoxicity against human MDA-MB-468 cells assessed as cell growth at 0.01 uM after 48 hrs by sulforhodamine B assay; conditions: MDA-MB-468, 48 h, read-out: Activity
HCT-116 = test: Cytotoxicity against human HCT116 cells assessed as cell growth at 0.1 uM after 48 hrs by sulforhodamine B assay; conditions: HCT-116, 48 h, read-out: Activity; how it was run: as §1
SF-539 = test: Cytotoxicity against human SF539 cells assessed as cell growth at 0.1 uM after 48 hrs by sulforhodamine B assay; conditions: SF-539, 48 h, read-out: Activity
MDA-MB-435 [3] = test: Cytotoxicity against human MDA-MB-435 cells assessed as cell growth at 0.1 uM after 48 hrs by sulforhodamine B assay; conditions: MDA-MB-435, 48 h, read-out: Activity
HT-29 = test: Cytotoxicity against human HT-29 cells assessed as cell growth at 100 uM after 48 hrs by sulforhodamine B assay; conditions: HT-29, 48 h, read-out: Activity; how it was run: as §1
SW-620 = test: Cytotoxicity against human SW620 cells assessed as cell growth at 100 uM after 48 hrs by sulforhodamine B assay; conditions: SW-620, 48 h, read-out: Activity
MDA-MB-435 [4] = test: Cytotoxicity against human MDA-MB-435 cells assessed as cell growth at 100 uM after 48 hrs by sulforhodamine B assay; conditions: MDA-MB-435, 48 h, read-out: Activity
OVCAR-3 = test: Cytotoxicity against human OVCAR3 cells assessed as cell growth at 100 uM after 48 hrs by sulforhodamine B assay; conditions: OVCAR-3, 48 h, read-out: Activity
786-0 [5] = test: Cytotoxicity against human 786-0 cells assessed as cell growth at 1 uM after 48 hrs by sulforhodamine B assay; conditions: 786-0, 48 h, read-out: Activity
How it was run: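 NCI-60 five-dose screen. Cells were grown in RPMI 1640 with 5% FBS and 2 mM L-glutamine and preincubated 24 h. Compound (DMSO stock) was tested at 0.01, 0.1, 1, 10 and 100 µM for 48 h at 37 °C. Cells were fixed in situ with cold TCA (final 10%) and stained with 0.4% SRB. A515 was read, and percent growth was calculated against time-zero and control plates.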

U-251 = test: Cytotoxicity against human U251 cells assessed as cell growth at 10 uM after 48 hrs by sulforhodamine B assay; conditions: U-251, 48 h, read-out: Activity
SK-MEL-2 = test: Cytotoxicity against human SK-MEL-2 cells assessed as cell growth at 10 uM after 48 hrs by sulforhodamine B assay; conditions: SK-MEL-2, 48 h, read-out: Activity
PC-3 = test: Cytotoxicity against human PC3 cells assessed as cell growth at 10 uM after 48 hrs by sulforhodamine B assay; conditions: PC-3, 48 h, read-out: Activity
MDA-MB-468 [6] = test: Cytotoxicity against human MDA-MB-468 cells assessed as cell growth at 10 uM after 48 hrs by sulforhodamine B assay; conditions: MDA-MB-468, 48 h, read-out: Activity
COLO 205 = test: Cytotoxicity against human COLO205 cells assessed as cell growth at 10 '-5 M after 48 hrs by sulforhodamine B assay; conditions: COLO 205, 48 h, read-out: Activity
How it was run: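 Primary NCI-60 single-dose screen at 10 µM. Cells were grown in RPMI 1640 with 5% FBS and 2 mM L-glutamine and plated 24 h before drug addition. Compound was solubilized in DMSO, then exposed for 48 h at 37 °C under 5% CO2. Cells were TCA-fixed and stained with SRB, and absorbance was read at 515 nm. Growth was expressed relative to time-zero and untreated controls.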

HCT-15 = test: Cytotoxicity against human HCT15 cells assessed as cell growth at 10 '-5 M after 48 hrs by sulforhodamine B assay; conditions: HCT-15, 48 h, read-out: Activity
How it was run: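 Primary one-dose screen across the NCI 60-line panel at 10 µM. Cells were grown in RPMI 1640 with 5% FBS and 2 mM L-glutamine and held 24 h before drug. Drug was diluted from a DMSO concentrate. Exposure was 48 h at 37 °C, 5% CO2. Cells were fixed with TCA and stained with SRB, with absorbance read at 515 nm. Percent growth was calculated against time-zero and untreated control.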

LOX IMVI = test: Cytotoxicity against human LOXIMVI cells assessed as cell growth at 10 '-5 M after 48 hrs by sulforhodamine B assay; conditions: read-out: Activity
SF-295 = test: Growth inhibition of human SF295 cells after 48 hrs by sulforhodamine B assay; conditions: SF-295, 48 h; for CC50: read-out: LC50 (the source's name)
How it was run: (§2)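 Adherent NCI-60 lines were grown in RPMI 1640 with 5% FBS and 2 mM L-glutamine, plated at 5000–40,000 cells/well and preincubated 24 h. They were then exposed to five concentrations (0.01–100 µM, from a DMSO stock) for 48 h at 37 °C, 5% CO2. Cells were fixed with cold TCA (10% final, 60 min, 4 °C) and stained with 0.4% SRB. Dye was solubilized in 10 mM Tris base and A515 read. GI50 was derived from time-zero, control and treated absorbances.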

Malme-3M = test: Growth inhibition of human MALME-3M cells after 48 hrs by sulforhodamine B assay; conditions: for CC50: read-out: LC50 (the source's name); how it was run: as §2
786-0 [7] = test: Growth inhibition of human 786-0 cells after 48 hrs by sulforhodamine B assay; conditions: 786-0, 48 h; for CC50: read-out: LC50 (the source's name)
How it was run: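 Cells were in RPMI 1640 with 5% FBS and pre-incubated 24 h. Read-out was TCA fixation, SRB staining and absorbance at 515 nm. GI50 was the concentration where [(Ti−Tz)/(C−Tz)]×100 = 50, taken from log concentration vs % growth curves. It is given as ">" the top concentration when not reached.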

TK-10 = test: Growth inhibition of human TK10 cells after 48 hrs by sulforhodamine B assay; conditions: TK-10, 48 h; for CC50: read-out: LC50 (the source's name); how it was run: as §2
[8] = Growth inhibition of human Hs 578T cells after 48 hrs by sulforhodamine B assay; conditions: for CC50: read-out: LC50 (the source's name); how it was run: as §2
T47D = test: Growth inhibition of human T47D cells after 48 hrs by sulforhodamine B assay; how it was run: as §2

Q: What does the source list for `Cc1ccc2nc(Nc3c(C)cccc3C)sc2c1`?
A: growth at 0.01 µM (OVCAR-8): 103%; growth at 0.01 µM [1]: 92%; growth at 0.01 µM (MDA-MB-468 [2]): 88%; growth at 0.1 µM (HCT-116): 103%; growth at 0.1 µM (SF-539): 97%; growth at 0.1 µM (MDA-MB-435 [3]): 86%; growth at 100 µM (HT-29): 39%; growth at 100 µM (SW-620): 45%; growth at 100 µM (MDA-MB-435 [4]): -10%; growth at 100 µM (OVCAR-3): 66%; growth at 1 µM (786-0 [5]): 81%; growth at 10 µM (U-251): 63%; growth at 10 µM (SK-MEL-2): 48%; growth at 10 µM (PC-3): 49%; growth at 10 µM (MDA-MB-468 [6]): 9%; growth at 10 µM (COLO 205): 32.2%; growth at 10 µM (HCT-15): 19.9%; growth at 10 µM (LOX IMVI): 24.7%; GI50 (SF-295): 0.725 µM; TGI (SF-295): > 100 µM; CC50 (SF-295): > 100 µM; TGI (Malme-3M): > 100 µM; CC50 (Malme-3M): > 100 µM; GI50 (786-0 [7]): > 100 µM; TGI (786-0 [7]): > 100 µM; CC50 (786-0 [7]): > 100 µM; GI50 (TK-10): > 100 µM; TGI (TK-10): > 100 µM; CC50 (TK-10): > 100 µM; GI50 [8]: 3.84 µM; TGI [8]: > 100 µM; CC50 [8]: > 100 µM; GI50 (T47D): 54.8 µM; LC50 (concentration giving 50% net cell kill) (T47D): > 100 µM; TGI (T47D): > 100 µM

Q: With `Clc1cccc(Cl)c1Nc1nc2cccc(Cl)c2s1` as the molecule, how does the growth at 0.01 µM (OVCAR-8) read?
A: 101%

Q: What about the growth at 0.01 µM [1] of the same molecule?
A: 87%

Q: What about the growth at 0.01 µM (MDA-MB-468 [2]) of the same molecule?
A: 89%

Q: What about the growth at 0.1 µM (HCT-116) of the same molecule?
A: 99%

Q: What about the growth at 0.1 µM (SF-539) of the same molecule?
A: 100%

Q: And the growth at 0.1 µM (MDA-MB-435 [3])?
A: 87%

Q: What about the growth at 100 µM (HT-29) of the same molecule?
A: -56%

Q: What about the growth at 100 µM (SW-620) of the same molecule?
A: -82%

Q: And the growth at 100 µM (MDA-MB-435 [4])?
A: -67%

Q: And the growth at 100 µM (OVCAR-3)?
A: -76%

Q: And the growth at 1 µM (786-0 [5])?
A: 52%

Q: What about the growth at 10 µM (U-251) of the same molecule?
A: -84%

Q: What about the growth at 10 µM (SK-MEL-2) of the same molecule?
A: -64%

Q: And the growth at 10 µM (PC-3)?
A: -68%

Q: What about the growth at 10 µM (MDA-MB-468 [6]) of the same molecule?
A: -73%

Q: And the growth at 10 µM (COLO 205)?
A: -90%

Q: And the growth at 10 µM (HCT-15)?
A: -42.5%

Q: And the growth at 10 µM (LOX IMVI)?
A: -88.3%

Q: And the GI50 (SF-295)?
A: 0.459 µM

Q: What about the TGI (SF-295) of the same molecule?
A: 1.9 µM

Q: What about the CC50 (SF-295) of the same molecule?
A: 4.96 µM

Q: And the GI50 (Malme-3M)?
A: 1.03 µM

Q: And the TGI (Malme-3M)?
A: 2.4 µM

Q: And the CC50 (Malme-3M)?
A: 5.6 µM

Q: What about the GI50 (786-0 [7]) of the same molecule?
A: 1.03 µM

Q: What about the TGI (786-0 [7]) of the same molecule?
A: 2.28 µM

Q: What about the CC50 (786-0 [7]) of the same molecule?
A: 5.03 µM

Q: What about the GI50 (TK-10) of the same molecule?
A: 1.16 µM

Q: What about the TGI (TK-10) of the same molecule?
A: 2.57 µM

Q: What about the CC50 (TK-10) of the same molecule?
A: 5.67 µM

Q: And the GI50 [8]?
A: 0.938 µM

Q: And the TGI [8]?
A: 3.49 µM

Q: And the CC50 [8]?
A: > 100 µM

Q: And the GI50 (T47D)?
A: 0.841 µM

Q: And the LC50 (concentration giving 50% net cell kill) (T47D)?
A: 5.08 µM

Q: And the TGI (T47D)?
A: 2.18 µM
